Results on four compounds are retold here after ChEMBL document CHEMBL1145499, “Asiatic acid and corosolic acid enhance the susceptibility of Pseudomonas aeruginosa biofilms to tobramycin” (2007).

What all share (type): functional
Test [1] relates to Pseudomonas aeruginosa. Briefly: Antibacterial activity against Pseudomonas aeruginosa PAO1 assessed as log reduction of bacterial count at 10 ug/ml by rotating disk reactor method.
In test [2] the test system is Pseudomonas aeruginosa. Briefly: Antibacterial activity against Pseudomonas aeruginosa PAO1.
The subject of test [3] is Pseudomonas aeruginosa. Briefly: Antibacterial activity against Pseudomonas aeruginosa PAO1 assessed as log reduction of bacterial count at 50 ug/ml by rotating disk reactor method.
For test [4], the system named is Pseudomonas aeruginosa. Briefly: Antibacterial activity against Pseudomonas aeruginosa PAO1 assessed as log reduction of bacterial count at 50 ug/ml by CDC biofilm reactor method. The method, boiled down:
(§1)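 CDC-type biofilm reactor with PAO1 on polystyrene coupons, grown 24 h batch then 24 h continuous flow. Medium was fed at 13 ml/min, giving ~27 min residence. Coupon treatments, inoculum, medium and analysis matched the rotating disk runs: sonication, plate counts, log10 CFU/cm2, and log reduction against untreated control.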

In test [5] the test system is Pseudomonas aeruginosa. Briefly: Antibacterial activity against Pseudomonas aeruginosa PAO1 assessed as log reduction of bacterial count at 100 ug/ml by rotating disk reactor method. The method, boiled down: (§2)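 Rotating disk reactor (~200 rpm, 180 ml, 60-min residence, ca. 26°C) with polystyrene coupons and P. aeruginosa PAO1 inoculated per ASTM E-2196-02. Biofilms were grown 24 h in batch, then 24 h under flow. Compound was added to ~100 µg/ml final (ethanol or DMSO vehicle) for 24 h in batch. Coupons then received 100 µg/ml tobramycin or PBS for 2 h at room temperature. LR = negative-control mean log10 CFU/cm2 minus treated mean, three coupons per set.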

Test [6] relates to Pseudomonas aeruginosa. Briefly: Antibacterial activity against Pseudomonas aeruginosa PAO1 assessed as log reduction of bacterial count by rotating disk reactor method. An outline of the steps: as §2
Test [7] relates to Pseudomonas aeruginosa. Briefly: Antibacterial activity against Pseudomonas aeruginosa PAO1 assessed as log reduction of bacterial count at 100 ug/ml by CDC biofilm reactor method. The method, boiled down: as §1

A word on the MIC: it is the lowest concentration found to suppress growth.

As to `C[C@H]1[C@H](C)CC[C@]2(C(=O)O)CC[C@]3(C)C(=CC[C@@H]4[C@@]5(C)C[C@@H](O)[C@H](O)[C@@](C)(CO)[C@@H]5CC[C@]43C)[C@H]12` [ASIATIC ACID], the Activity with Pseudomonas aeruginosa [1] is listed as 0.14; in the test with Pseudomonas aeruginosa [3] it was 0.12; with Pseudomonas aeruginosa [4], 0.8; with Pseudomonas aeruginosa [5], 0.19. In the test with Pseudomonas aeruginosa [2], this compound had a minimum inhibitory concentration (MIC) of at least 128 µg/mL.

Compound `O=C(O)c1cn(C2CC2)c2cc(N3CCNCC3)c(F)cc2c1=O` [CIPROFLOXACIN] gave an MIC with Pseudomonas aeruginosa [2] of at least 1 µg/mL. The Activity in the test with Pseudomonas aeruginosa [6] was -0.29.

`C[C@H]1[C@H](C)CC[C@]2(C(=O)O)CC[C@]3(C)C(=CC[C@@H]4[C@@]5(C)C[C@@H](O)[C@H](O)C(C)(C)[C@@H]5CC[C@]43C)[C@H]12` [COROSOLIC ACID]: the MIC in the test on Pseudomonas aeruginosa [2] was above 128 µg/mL. Further, the Activity in the test on Pseudomonas aeruginosa [3] is recorded as -0.04; with Pseudomonas aeruginosa [5] it was 0.02; with Pseudomonas aeruginosa [7], 0.7.

In the case of `NC[C@H]1O[C@H](O[C@H]2[C@H](O)[C@@H](O[C@H]3O[C@H](CO)[C@@H](O)[C@H](N)[C@H]3O)[C@H](N)C[C@@H]2N)[C@H](N)C[C@@H]1O` [TOBRAMYCIN], the Activity stood at 1.51 in the test with Pseudomonas aeruginosa [1], 0.4 in the test with Pseudomonas aeruginosa [6], 0.78 in the test with Pseudomonas aeruginosa [3] and 1.36 in the test on Pseudomonas aeruginosa [5].
